Measurements as given in ChEMBL document CHEMBL1165965, “Synthesis and structure-activity relationships of 1,2,3,4-tetrahydropyrido[2,3-b]pyrazines as potent and selective inhibitors of the anaplastic lymphoma kinase” (Bioorg Med Chem, 2010).

How the values were obtained:
[1] = biological target: 5'-AMP-activated protein kinase catalytic subunit alpha-2 (Homo sapiens) (UniProt P54646); assay: Inhibition of AMPK-alpha2 at 1 uM
How it was run: (§1)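 Ambit KINOMEscan screen at a single concentration across a 250–400 kinase panel, recorded as percent inhibition. Selectivity was expressed as S(90), the fraction of kinases inhibited >90%.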

[2] = biological target: Homeodomain-interacting protein kinase 1 (Homo sapiens) (UniProt Q86Z02); assay: Inhibition of HIPK1 at 1 uM
How it was run: (§2)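 Single-concentration screen on the Ambit KINOMEscan platform, run against a panel of 250–400 kinases. Per-kinase inhibition was also summarized as S(90), the fraction of kinases inhibited by more than 90%.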

[3] = biological target: T1, Aurora kinase C (Homo sapiens) (UniProt Q9UQB9); assay: Inhibition of AURKC at 1 uM; how it was run: as §1
T1 sequence (whole entry): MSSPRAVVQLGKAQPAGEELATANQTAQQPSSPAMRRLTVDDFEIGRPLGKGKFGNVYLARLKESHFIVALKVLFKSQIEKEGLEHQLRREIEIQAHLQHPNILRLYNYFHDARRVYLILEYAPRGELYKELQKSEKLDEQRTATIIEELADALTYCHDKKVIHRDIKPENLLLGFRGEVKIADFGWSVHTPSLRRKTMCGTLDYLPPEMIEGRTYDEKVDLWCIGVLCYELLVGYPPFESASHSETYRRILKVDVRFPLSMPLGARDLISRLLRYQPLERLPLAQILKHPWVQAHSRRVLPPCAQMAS

[4] = tested on: Phosphatidylinositol 4,5-bisphosphate 3-kinase catalytic subunit alpha isoform (Homo sapiens), P42336 [E545K]; assay: Inhibition of PIK3CA E545K mutant at 1 uM
Phosphatidylinositol 4,5-bisphosphate 3-kinase catalytic subunit alpha isoform (Homo sapiens), P42336 [E545K], sequence (P42336 whole entry E545K, canonical isoform): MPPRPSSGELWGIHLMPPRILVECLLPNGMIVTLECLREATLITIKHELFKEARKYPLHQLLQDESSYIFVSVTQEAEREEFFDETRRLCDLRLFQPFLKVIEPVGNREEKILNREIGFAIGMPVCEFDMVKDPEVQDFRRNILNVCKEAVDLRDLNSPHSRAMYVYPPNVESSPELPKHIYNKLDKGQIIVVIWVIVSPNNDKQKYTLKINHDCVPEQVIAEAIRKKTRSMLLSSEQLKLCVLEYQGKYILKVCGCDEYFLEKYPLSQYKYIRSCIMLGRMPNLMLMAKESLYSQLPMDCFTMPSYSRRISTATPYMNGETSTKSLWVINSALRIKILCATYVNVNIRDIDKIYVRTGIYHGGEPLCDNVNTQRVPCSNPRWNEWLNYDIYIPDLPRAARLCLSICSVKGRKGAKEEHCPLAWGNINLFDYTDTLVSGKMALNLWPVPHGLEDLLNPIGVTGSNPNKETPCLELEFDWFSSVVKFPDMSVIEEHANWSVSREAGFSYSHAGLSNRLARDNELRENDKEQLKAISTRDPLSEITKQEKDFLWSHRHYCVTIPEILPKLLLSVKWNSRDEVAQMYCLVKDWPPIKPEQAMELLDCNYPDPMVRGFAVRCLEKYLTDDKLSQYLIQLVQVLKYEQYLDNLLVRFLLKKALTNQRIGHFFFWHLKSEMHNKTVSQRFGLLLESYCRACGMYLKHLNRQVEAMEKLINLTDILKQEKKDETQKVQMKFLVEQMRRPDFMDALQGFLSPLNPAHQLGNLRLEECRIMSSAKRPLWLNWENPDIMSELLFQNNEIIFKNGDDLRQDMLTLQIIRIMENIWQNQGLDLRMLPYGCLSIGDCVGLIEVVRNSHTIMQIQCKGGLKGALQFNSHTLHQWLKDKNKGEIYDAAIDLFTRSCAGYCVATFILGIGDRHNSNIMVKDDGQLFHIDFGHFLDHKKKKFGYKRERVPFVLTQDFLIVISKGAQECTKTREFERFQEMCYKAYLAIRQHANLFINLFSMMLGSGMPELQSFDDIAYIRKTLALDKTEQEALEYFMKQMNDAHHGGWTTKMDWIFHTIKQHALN

[5] = biological target: Serine/threonine-protein kinase NIM1 (Homo sapiens) (UniProt Q8IY84); assay: Inhibition of NIM1 at 1 uM
Serine/threonine-protein kinase NIM1 (Homo sapiens), sequence (Q8IY84 whole entry): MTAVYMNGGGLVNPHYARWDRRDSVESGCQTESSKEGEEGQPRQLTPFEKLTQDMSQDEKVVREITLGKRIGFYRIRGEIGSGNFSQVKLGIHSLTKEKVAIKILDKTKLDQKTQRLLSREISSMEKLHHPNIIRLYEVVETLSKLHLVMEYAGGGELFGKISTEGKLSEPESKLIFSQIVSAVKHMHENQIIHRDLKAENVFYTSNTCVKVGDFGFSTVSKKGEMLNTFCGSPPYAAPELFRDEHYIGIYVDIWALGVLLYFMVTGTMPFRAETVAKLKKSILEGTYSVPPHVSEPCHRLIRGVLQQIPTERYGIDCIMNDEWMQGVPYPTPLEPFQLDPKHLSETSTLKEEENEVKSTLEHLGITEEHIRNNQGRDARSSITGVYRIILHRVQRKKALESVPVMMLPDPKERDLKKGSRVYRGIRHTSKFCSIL

[6] = biological target: Hepatocyte growth factor receptor (Homo sapiens) (UniProt P08581); assay: Inhibition of MET at 1 uM; how it was run: as §2
Hepatocyte growth factor receptor (Homo sapiens), sequence (P08581 whole entry): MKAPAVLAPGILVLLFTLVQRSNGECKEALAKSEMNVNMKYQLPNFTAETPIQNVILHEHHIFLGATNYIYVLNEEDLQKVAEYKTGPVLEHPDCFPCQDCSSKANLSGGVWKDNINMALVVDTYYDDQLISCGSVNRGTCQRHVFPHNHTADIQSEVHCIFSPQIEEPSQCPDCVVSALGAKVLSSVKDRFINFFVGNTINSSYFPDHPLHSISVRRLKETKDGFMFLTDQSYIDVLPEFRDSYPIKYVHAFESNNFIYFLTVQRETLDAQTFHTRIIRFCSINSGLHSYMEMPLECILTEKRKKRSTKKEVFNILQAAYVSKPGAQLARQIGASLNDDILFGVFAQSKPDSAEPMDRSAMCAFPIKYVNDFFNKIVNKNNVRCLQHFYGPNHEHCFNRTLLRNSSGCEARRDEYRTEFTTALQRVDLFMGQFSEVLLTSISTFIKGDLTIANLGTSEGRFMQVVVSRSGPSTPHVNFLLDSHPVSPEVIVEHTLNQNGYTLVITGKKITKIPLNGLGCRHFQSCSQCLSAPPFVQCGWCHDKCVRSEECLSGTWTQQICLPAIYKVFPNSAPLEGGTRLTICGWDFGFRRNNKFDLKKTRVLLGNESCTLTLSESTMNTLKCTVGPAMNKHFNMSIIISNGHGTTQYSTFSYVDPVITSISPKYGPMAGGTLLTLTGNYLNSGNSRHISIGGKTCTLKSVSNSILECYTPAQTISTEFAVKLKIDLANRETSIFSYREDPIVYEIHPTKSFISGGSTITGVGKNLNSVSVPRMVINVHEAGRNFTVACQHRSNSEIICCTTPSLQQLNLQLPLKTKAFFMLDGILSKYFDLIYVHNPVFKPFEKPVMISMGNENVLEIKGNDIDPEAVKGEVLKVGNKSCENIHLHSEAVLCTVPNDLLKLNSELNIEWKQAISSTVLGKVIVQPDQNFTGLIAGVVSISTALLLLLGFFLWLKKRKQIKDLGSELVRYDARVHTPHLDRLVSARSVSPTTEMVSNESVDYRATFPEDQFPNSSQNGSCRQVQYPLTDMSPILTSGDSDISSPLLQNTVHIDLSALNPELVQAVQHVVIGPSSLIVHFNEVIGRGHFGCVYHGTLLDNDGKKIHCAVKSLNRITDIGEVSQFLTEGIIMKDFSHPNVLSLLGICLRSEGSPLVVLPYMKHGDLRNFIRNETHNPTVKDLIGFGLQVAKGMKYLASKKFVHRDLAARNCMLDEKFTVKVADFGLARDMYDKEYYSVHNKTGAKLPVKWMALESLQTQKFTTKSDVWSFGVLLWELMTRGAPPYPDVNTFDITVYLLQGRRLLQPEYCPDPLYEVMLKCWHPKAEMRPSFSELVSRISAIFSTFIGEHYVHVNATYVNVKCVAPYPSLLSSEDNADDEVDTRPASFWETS

[7] = biological target: Epidermal growth factor receptor (Homo sapiens) (UniProt P04626+P00533+Q15303+P21860); assay: Inhibition of EGFR L747-T751del, Sins mutant at 1 uM; format: protein assay
How it was run: (§3)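 Single-concentration screen using Ambit Bioscience KINOMEscan technology across a panel of 250–400 kinases. Per-kinase inhibition from this screen was summarized as S(90), the fraction of kinases inhibited by more than 90%.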

[8] = biological target: T2, Mitogen-activated protein kinase 12 (Homo sapiens) (UniProt P53778); assay: Inhibition of p38-gamma at 1 uM
T2 sequence (whole entry): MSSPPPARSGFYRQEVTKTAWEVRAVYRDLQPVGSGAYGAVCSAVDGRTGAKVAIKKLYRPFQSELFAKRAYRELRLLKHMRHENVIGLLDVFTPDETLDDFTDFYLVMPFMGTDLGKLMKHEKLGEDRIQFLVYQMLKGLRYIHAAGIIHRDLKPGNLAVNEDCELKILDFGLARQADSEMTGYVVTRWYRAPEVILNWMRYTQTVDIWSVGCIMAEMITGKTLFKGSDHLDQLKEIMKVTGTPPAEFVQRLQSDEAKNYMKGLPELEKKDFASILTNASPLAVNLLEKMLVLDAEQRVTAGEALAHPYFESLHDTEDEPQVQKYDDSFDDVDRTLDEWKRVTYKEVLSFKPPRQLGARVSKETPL

[9] = biological target: Macrophage colony-stimulating factor 1 receptor (Homo sapiens) (UniProt P07333); assay: Inhibition of CSF1R at 1 uM; how it was run: as §3
Macrophage colony-stimulating factor 1 receptor (Homo sapiens), sequence (P07333 whole entry): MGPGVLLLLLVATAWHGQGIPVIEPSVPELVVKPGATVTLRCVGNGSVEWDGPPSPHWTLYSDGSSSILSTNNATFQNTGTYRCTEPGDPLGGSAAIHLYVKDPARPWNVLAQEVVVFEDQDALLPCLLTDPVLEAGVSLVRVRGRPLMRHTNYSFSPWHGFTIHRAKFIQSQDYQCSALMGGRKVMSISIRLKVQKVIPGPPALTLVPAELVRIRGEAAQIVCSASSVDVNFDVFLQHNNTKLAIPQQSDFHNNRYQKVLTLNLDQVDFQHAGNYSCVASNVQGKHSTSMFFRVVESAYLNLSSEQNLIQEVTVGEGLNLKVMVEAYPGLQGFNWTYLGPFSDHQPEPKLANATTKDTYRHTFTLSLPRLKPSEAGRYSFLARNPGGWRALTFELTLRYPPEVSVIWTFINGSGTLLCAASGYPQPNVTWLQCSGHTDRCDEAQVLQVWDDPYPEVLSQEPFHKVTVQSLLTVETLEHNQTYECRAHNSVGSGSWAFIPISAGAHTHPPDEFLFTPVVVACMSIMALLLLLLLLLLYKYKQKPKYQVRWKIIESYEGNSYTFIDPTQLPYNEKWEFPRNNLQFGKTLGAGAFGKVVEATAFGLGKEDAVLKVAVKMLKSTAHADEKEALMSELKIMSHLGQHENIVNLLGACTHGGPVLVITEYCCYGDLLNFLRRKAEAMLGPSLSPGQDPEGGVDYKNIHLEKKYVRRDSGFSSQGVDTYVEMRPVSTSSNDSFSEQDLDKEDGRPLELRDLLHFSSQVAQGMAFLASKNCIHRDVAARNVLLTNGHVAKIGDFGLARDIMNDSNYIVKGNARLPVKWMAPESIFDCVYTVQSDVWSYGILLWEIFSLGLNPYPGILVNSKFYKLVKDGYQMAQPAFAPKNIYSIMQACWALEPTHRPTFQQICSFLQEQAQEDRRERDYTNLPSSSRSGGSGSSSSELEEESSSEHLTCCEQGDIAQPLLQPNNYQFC

[10] = biological target: T3, Inhibitor of nuclear factor kappa-B kinase subunit beta (Homo sapiens) (UniProt O14920); assay: Inhibition of IKK-beta at 1 uM
T3 sequence (whole entry): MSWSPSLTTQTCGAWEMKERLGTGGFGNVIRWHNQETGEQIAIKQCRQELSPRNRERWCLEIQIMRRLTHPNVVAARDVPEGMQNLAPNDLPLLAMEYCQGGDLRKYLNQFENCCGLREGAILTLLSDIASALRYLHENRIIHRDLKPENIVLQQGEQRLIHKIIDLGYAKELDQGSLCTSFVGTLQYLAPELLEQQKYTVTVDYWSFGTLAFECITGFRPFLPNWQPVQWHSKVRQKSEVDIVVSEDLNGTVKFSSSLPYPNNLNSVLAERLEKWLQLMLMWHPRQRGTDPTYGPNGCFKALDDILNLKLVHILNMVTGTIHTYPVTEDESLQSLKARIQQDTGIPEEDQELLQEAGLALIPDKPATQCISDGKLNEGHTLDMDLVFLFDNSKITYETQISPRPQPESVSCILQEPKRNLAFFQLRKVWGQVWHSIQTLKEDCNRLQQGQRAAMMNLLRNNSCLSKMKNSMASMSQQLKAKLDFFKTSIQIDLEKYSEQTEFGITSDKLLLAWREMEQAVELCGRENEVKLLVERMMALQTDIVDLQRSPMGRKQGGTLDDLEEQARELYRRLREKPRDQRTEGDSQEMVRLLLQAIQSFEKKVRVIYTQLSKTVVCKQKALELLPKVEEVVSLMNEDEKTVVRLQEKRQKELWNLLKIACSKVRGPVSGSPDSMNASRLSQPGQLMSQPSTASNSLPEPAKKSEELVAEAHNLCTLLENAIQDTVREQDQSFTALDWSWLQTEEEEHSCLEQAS

[11] = biological target: T4, Interleukin-1 receptor-associated kinase 3 (Homo sapiens) (UniProt Q9Y616); assay: Inhibition of IRAK3 at 1 uM; how it was run: as §2
T4 sequence (whole entry): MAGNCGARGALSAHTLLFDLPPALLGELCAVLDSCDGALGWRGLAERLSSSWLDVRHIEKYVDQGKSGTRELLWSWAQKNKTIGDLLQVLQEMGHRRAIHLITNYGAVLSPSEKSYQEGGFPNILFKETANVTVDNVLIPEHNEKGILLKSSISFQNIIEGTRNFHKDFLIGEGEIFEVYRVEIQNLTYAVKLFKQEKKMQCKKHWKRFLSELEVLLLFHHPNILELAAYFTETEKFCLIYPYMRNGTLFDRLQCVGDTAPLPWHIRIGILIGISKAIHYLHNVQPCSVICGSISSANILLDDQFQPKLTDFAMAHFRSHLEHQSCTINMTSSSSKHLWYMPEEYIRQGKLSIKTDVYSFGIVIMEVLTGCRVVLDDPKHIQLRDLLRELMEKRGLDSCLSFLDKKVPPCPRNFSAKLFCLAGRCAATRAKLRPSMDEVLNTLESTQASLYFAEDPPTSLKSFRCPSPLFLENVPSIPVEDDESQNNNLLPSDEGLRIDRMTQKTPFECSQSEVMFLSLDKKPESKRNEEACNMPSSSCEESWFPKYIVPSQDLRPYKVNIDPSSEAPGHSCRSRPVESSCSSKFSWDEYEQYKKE

[12] = tested on: Mast/stem cell growth factor receptor Kit (Homo sapiens), P10721 [V559D,T670I]; assay: Inhibition of KIT V559D,T670I mutant at 1 uM; how it was run: as §2
[13] = biological target: Serine/threonine-protein kinase SIK1 (Homo sapiens) (UniProt P57059); assay: Inhibition of SIK at 1 uM
[14] = tested on: Mast/stem cell growth factor receptor Kit (Homo sapiens), P10721 [D816V]; assay: Inhibition of KIT D816V mutant at 1 uM; how it was run: as §2

5'-AMP-activated protein kinase catalytic subunit alpha-2 (Homo sapiens), sequence (P54646 whole entry, looked up): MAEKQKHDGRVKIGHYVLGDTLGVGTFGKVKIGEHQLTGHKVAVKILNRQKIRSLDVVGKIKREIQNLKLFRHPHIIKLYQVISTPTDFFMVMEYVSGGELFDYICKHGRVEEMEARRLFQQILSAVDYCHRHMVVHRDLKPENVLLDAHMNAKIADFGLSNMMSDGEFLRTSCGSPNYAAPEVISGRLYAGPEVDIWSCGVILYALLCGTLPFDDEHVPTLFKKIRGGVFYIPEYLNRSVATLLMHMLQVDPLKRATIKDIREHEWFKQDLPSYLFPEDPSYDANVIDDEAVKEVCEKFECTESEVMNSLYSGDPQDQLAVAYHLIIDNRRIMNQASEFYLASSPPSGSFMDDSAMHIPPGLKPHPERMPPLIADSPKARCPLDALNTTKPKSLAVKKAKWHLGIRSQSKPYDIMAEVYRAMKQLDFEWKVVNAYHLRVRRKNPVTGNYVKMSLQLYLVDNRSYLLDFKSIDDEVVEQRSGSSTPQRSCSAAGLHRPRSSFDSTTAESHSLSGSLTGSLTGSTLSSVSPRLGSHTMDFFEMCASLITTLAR

| inhibition [1] | inhibition [2] | inhibition [3] | inhibition [4] | inhibition [5] | inhibition [6] | inhibition [7] | inhibition [8] | inhibition [9] | inhibition [10] | inhibition [11] | inhibition [12] | inhibition [13] | inhibition [14] | SMILES |
| --- | --- | --- | --- | --- | --- | --- | --- | --- | --- | --- | --- | --- | --- | --- |
| < 50% | < 50% | < 50% | < 50% | < 50% | 82% | < 50% | < 50% | 88% | < 50% | < 50% | < 50% | < 50% | < 50% | CN1CCN(c2ccc(-c3cnc4c(c3)N(Cc3cc(Cl)ccc3C(F)(F)F)CCN4)cn2)CC1 |
| < 50% | < 50% | < 50% |  |  | < 50% | < 50% | < 50% | < 50% |  | < 50% | < 50% | < 50% | < 50% | O=C(O)c1ccc(-c2cnc3c(c2)N(Cc2cc(Cl)ccc2C(F)(F)F)CCN3)cc1 |
| < 50% | < 50% | 96.9% |  |  | 90.3% | < 50% | < 50% | 96.6% |  | < 50% | < 50% | 81.6% | < 50% | O=C(c1ccc(-c2cnc3c(c2)N(Cc2cc(Cl)ccc2C(F)(F)F)CCN3)cc1)N1CCC(N2CCCC2)CC1 |
| < 50% | < 50% | 79.5% |  |  | 76.6% | < 50% | < 50% | 74.2% |  | < 50% | < 50% | < 50% | < 50% | COC1CCN(C(=O)c2ccc(-c3cnc4c(c3)N(Cc3cc(Cl)ccc3C(F)(F)F)CCN4)cc2)CC1 |
| < 50% | < 50% | 92% | < 50% | < 50% | 94% | < 50% | < 50% | 99% | < 50% | 74% | 84% | < 50% | 76% | FC(F)(F)c1ccc(Cl)cc1CN1CCNc2ncc(-c3ccnc(N4CCNCC4)c3)cc21 |
| < 50% | < 50% | 89% | < 50% | < 50% | 86% | < 50% | < 50% | 93% | < 50% | < 50% | < 50% | < 50% | < 50% | CC(=O)N1CCN(c2cc(-c3cnc4c(c3)N(Cc3cc(Cl)ccc3C(F)(F)F)CCN4)ccn2)CC1 |
| < 50% | 72.2% | < 50% | < 50% | < 50% | < 50% | < 50% | < 50% | < 50% | < 50% | < 50% | < 50% | < 50% | < 50% | CN1CCN(c2ccc(-c3cnc4c(c3)N(Cc3cc(F)ccc3F)CCN4)cn2)CC1 |
| < 50% | 70% | < 50% | < 50% | < 50% | 94% | < 50% | < 50% | 96% | < 50% | < 50% | < 50% | < 50% | < 50% | CN1CCN(c2ccc(-c3cnc4c(c3)N(Cc3c(F)ccc(F)c3Cl)CCN4)cn2)CC1 |
| < 50% | < 50% | < 50% |  |  | 66% | < 50% | < 50% | < 50% |  | < 50% | < 50% | < 50% | < 50% | O=C(c1ccc(-c2cnc3c(c2)N(Cc2cc(Cl)ccc2C(F)(F)F)CCN3)cc1)N1CCCCC1 |
| < 50% | < 50% | < 50% | < 50% | < 50% | 67% | < 50% | < 50% | 88% | < 50% | < 50% | < 50% | < 50% | < 50% | CN1CCN(c2ccc(-c3cnc4c(c3)N(Cc3cc(Cl)ccc3Cl)CCN4)cn2)CC1 |
